Source: PubChem BioAssay (several laboratories)
GASC-1 inh = inhibitors of GASC-1 histone demethylase, primary screen, biochemical, fluorescence, DELFIA europium; Lysine-specific demethylase 4C (Homo sapiens), Q9H3R0; GST-JMJD2C(1-420) H3K9me3 demethylation; inhibition, % at 2.35 µM; 0.069% of 330,000 active; AID 2099, 2009;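 active means more than half of a compound's replicate wells show inhibition beyond 50%, single wells judged on their own value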;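 further: signal counts dimethyl H3K9 product captured on neutravidin plate; 0% = median of DMSO wells and 100% = 0.3 times that DMSO median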
Target sequence (Q9H3R0 1-420 limits assumed): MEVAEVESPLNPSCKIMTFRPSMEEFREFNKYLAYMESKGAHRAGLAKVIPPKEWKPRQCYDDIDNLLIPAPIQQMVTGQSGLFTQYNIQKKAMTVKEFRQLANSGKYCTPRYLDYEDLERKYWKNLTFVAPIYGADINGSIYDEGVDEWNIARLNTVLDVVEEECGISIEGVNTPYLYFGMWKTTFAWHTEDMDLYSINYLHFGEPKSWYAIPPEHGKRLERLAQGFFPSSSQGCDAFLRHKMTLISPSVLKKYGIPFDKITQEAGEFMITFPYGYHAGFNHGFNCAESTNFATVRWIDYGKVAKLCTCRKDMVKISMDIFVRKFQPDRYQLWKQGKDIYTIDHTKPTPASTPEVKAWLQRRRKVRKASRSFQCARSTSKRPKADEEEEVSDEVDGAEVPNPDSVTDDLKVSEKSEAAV
UCH37 inh = inhibitors of human UCH37 deubiquitinase, primary screen, biochemical, Ub-AMC cleavage, fluorescence; inhibition, % (concentration not given with the values); 0.33% of 330,000 active; AID 588478, 2011; purified proteasome/UCH37; Ubiquitin carboxyl-terminal hydrolase isozyme L5 (Homo sapiens), Q9Y5K5;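 active means mean inhibition over replicate wells above about 20%, limit read from the data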;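 further: 0% = compound-free wells with enzyme and 100% = wells lacking proteasome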
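Reagent: Ub-AMC substrate; assay system: Proteasome-associated human UCH37 deubiquitinase; controls: no-proteasome and no-compound wells; read-out: % inhibition of Ub-AMC cleavage fluorescence; timing: 30 min preincubation with enzyme, 25 min cleavage at room temperature; signal: AMC fluorescence from Ub-AMC cleavage, excitation 355 nm, emission 460 nm; buffer or medium: Tris-HCl pH 7.4 plus ovalbumin, ATP-MgCl2, DTT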
APOBEC3A inh = APOBEC3A ssDNA deaminase inhibitors, primary screen, selectivity assay for APOBEC3G inhibitor project, biochemical, FAM/TAMRA oligo cleavage fluorescence; DNA dC->dU-editing enzyme APOBEC-3A (Homo sapiens), P31941; recombinant A3A, FAM/TAMRA ssDNA deamination fluorescence; inhibition, % at 20 µM; 0.41% of 330,000 active; AID 493011, 2011;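 active means at least 40% inhibition at 20 µM here, with at most 30% in a related deaminase screen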;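 further: plate controls were A3A with DMSO for no effect and wells lacking A3A enzyme for full effect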
A3G deaminase = APOBEC3G DNA deaminase inhibitors, primary screen, biochemical, fluorescence, single-stranded DNA substrate, uHTS; inhibition, % at 20 µM; 0.28% of 330,000 active; DNA dC->dU-editing enzyme APOBEC-3G (Homo sapiens), Q9HC16; recombinant A3G, ssDNA deamination FAM/TAMRA fluorescence;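 active means inhibition of at least 40% at 20 µM, with no more than 30% in the related APOBEC3A deaminase screen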;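 further: plate controls were DMSO wells with A3G for no effect and wells lacking A3G enzyme for full effect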
A3G conf = APOBEC3G deaminase inhibitor retest, confirmation, biochemical, fluorescence, single-stranded DNA substrate, single concentration; recombinant A3G ssDNA deaminase, UDG/FAM-TAMRA fluorescence; 72% of 890 active; AID 493152, 2011; inhibition, % at 20 µM; shares compounds with A3G deaminase;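 active means inhibition reaching a set limit in any replicate at 20 µM, the limit being 80% of the first screen's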
UDG ctr A3G = E. coli UDG inhibitors, confirmation, counter-screen for APOBEC3G inhibitor project, biochemical, single concentration, fluorescence, FAM/TAMRA oligo. UDG counterscreen. shares compounds with A3G deaminase. inhibition, % at 20 µM. 710 tested, under 10 active;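 active means compounds giving 40% or more inhibition at 20 µM in any one of the three replicates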;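 further: plate controls were DMSO wells with UDG and oligo for no effect and DMSO wells lacking both for full effect; inhibitors lower the FAM signal released by uracil excision and alkaline cleavage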
Target sequence (P12295 whole entry, looked up): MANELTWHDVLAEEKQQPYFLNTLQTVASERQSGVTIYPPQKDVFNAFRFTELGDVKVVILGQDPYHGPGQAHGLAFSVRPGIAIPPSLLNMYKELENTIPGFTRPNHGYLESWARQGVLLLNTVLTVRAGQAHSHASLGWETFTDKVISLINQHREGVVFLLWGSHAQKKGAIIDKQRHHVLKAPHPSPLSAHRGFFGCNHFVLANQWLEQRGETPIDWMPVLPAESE
* hit, by the source's call. An excerpt weighted towards active compounds, which were near 0.97% of everything screened.

Results for Cc1c(/C=N/Nc2ccc(F)cc2)c(O)n(C)c(=O)c1C#N ?
GASC-1 inh: 9; UCH37 inh: -8; APOBEC3A inh: -1; A3G deaminase: 64*; A3G conf: -1; UDG ctr A3G: -3

Results for Cc1cc(C=NNc2nc(N)ncc2[N+](=O)[O-])c(C)n1-c1cccc(C(F)(F)F)c1 ?
UCH37 inh: 6

How did CCOC(=O)c1sc(NC(=O)C(C)C)c(C#N)c1C do in these assays?
GASC-1 inh: -6; UCH37 inh: 4; APOBEC3A inh: 3; A3G deaminase: 57*; A3G conf: 64*; UDG ctr A3G: -3

What do the screens show for `Cc1ccsc1-c1n[nH]c(=S)n1CC(C)C`?
GASC-1 inh: -1; UCH37 inh: 1; APOBEC3A inh: -3; A3G deaminase: 44*; A3G conf: 90*; UDG ctr A3G: -2

Results for O=C(O)COc1ccc(C=NNC(=O)Cc2ccc(Cl)cc2)cc1 ?
UCH37 inh: 4

What do the screens show for `COc1ccccc1N=Nc1ccc(O)c2ncccc12`?
GASC-1 inh: 1; UCH37 inh: 5; APOBEC3A inh: 2; A3G deaminase: 2

What do the screens show for `COc1ccc2c3c(cccc13)OC2=O`?
GASC-1 inh: -2; UCH37 inh: 3; APOBEC3A inh: 6; A3G deaminase: -1

How did COc1cc(C=NNC(=O)CN2CCOCC2)ccc1OCC(=O)Nc1ccc(C)c(C)c1 do in these assays?
UCH37 inh: 0

How did S=c1[nH]nc(COc2ccccc2)n1/N=C/c1ccccn1 do in these assays?
GASC-1 inh: 36; APOBEC3A inh: -4; A3G deaminase: 55*; A3G conf: 86*; UDG ctr A3G: 1

What do the screens show for `Cc1ccccc1Cn1cnc2c(cnn2C(C)(C)C)c1=O`?
GASC-1 inh: -12; UCH37 inh: 1; APOBEC3A inh: -3; A3G deaminase: -4

How did CC(C)C(=O)NC(c1cccs1)c1cc([N+](=O)[O-])c2cccnc2c1O (stereo not given) do in these assays?
GASC-1 inh: 13; UCH37 inh: 13; APOBEC3A inh: 2; A3G deaminase: 54*; A3G conf: 13*; UDG ctr A3G: -1

How did COc1ccc(OC)c(CCNC(=O)Cn2nc(C)c3c(C)n(-c4ccc(C)cc4)nc3c2=O)c1 do in these assays?
GASC-1 inh: -9; UCH37 inh: 4; APOBEC3A inh: -3; A3G deaminase: -5

What do the screens show for `COc1cc(C=Nn2c(-c3ccccc3)n[nH]c2=S)cc(OC)c1OC`?
UCH37 inh: 6

How did CCOC(=O)C1=C(COc2ccccc2)NC(=O)NC1c1ccc(Cl)cc1 (stereo not given) do in these assays?
GASC-1 inh: -9; UCH37 inh: 1; APOBEC3A inh: -3; A3G deaminase: -8

What do the screens show for `O=C(CNC(=O)c1ccccc1Br)NN=Cc1ccccc1O`?
UCH37 inh: -28

How did CC(=NNC(=S)NC(C)C)c1ccco1 do in these assays?
UCH37 inh: 4

Results for O=C(COC(=O)CCCN1C(=O)c2cccc3cccc(c23)C1=O)Nc1cccc(C(F)(F)F)c1 ?
GASC-1 inh: 0; APOBEC3A inh: 0; A3G deaminase: 56*; A3G conf: 0

Results for S=c1[nH]nc(-c2ccccn2)n1/N=C/c1cccc(Cl)c1 ?
GASC-1 inh: -8; APOBEC3A inh: -5; A3G deaminase: 43*; A3G conf: 77*; UDG ctr A3G: -1

How did CCSS(=O)(=O)c1cccc2cccnc12 do in these assays?
GASC-1 inh: 16; APOBEC3A inh: -2; A3G deaminase: 68*; A3G conf: 66*; UDG ctr A3G: -1

Results for COc1cc(OC)cc(C(=O)Nc2cccc3c2CCCC3)c1 ?
GASC-1 inh: 2; UCH37 inh: 4; APOBEC3A inh: -7; A3G deaminase: -2

How did CCc1n[nH]c(=S)n1/N=C/c1ccc(N(CC)CC)cc1 do in these assays?
GASC-1 inh: -7; APOBEC3A inh: -7; A3G deaminase: 47*; A3G conf: 48*; UDG ctr A3G: 1

How did CCSc1nc2cc(S(=O)(=O)N3CCOCC3)ccc2o1 do in these assays?
UCH37 inh: 5; APOBEC3A inh: 11; A3G deaminase: 62*; A3G conf: 45*; UDG ctr A3G: 5

Results for COC(=O)c1ccccc1NC(=O)c1sc(N)nc1C ?
GASC-1 inh: 1; UCH37 inh: -1; APOBEC3A inh: -1; A3G deaminase: -5

Results for CCn1c(SCC(=O)NN=Cc2cc(OC)c(OC)c(OC)c2)nc2ccccc21 ?
UCH37 inh: 2

How did CCOC(=O)c1sc(=S)n(C)c1NC(=O)c1cccc(Br)c1 do in these assays?
GASC-1 inh: 4; UCH37 inh: 5; APOBEC3A inh: -1; A3G deaminase: 47*; A3G conf: 1; UDG ctr A3G: -3

How did COc1ccc(NC(=O)c2ccc3c(c2)S(=O)(=O)c2ccccc2C3=O)cc1 do in these assays?
GASC-1 inh: 2; UCH37 inh: 1; APOBEC3A inh: 0; A3G deaminase: -8

What do the screens show for `O=C(O)c1ccc(C=NNc2ccc(S(=O)(=O)N3CCOCC3)cc2[N+](=O)[O-])cc1`?
UCH37 inh: 16

How did c1ccc(CCc2nn3c(Cc4ccccc4)nnc3s2)cc1 do in these assays?
GASC-1 inh: 7; UCH37 inh: 3; APOBEC3A inh: 2; A3G deaminase: 53*; A3G conf: 59*

Results for CCN(CC)C(=O)CSc1ncnc2c(-c3cccs3)nsc12 ?
GASC-1 inh: 27; UCH37 inh: -61; APOBEC3A inh: 26; A3G deaminase: 54*; A3G conf: 45*; UDG ctr A3G: -3

How did S=c1[nH]nc(COc2ccccc2)n1/N=C/c1ccncc1 do in these assays?
GASC-1 inh: -7; APOBEC3A inh: -7; A3G deaminase: 62*; A3G conf: 82*; UDG ctr A3G: -2

Results for O=C(CNC(=O)/C(=C\c1ccccc1)NC(=O)c1ccc(Br)cc1)OCc1ccccc1 ?
GASC-1 inh: -7; UCH37 inh: 1; APOBEC3A inh: -1; A3G deaminase: -2

How did COc1ccc(O)c(C(=O)C2c3ccccc3C(=O)N2c2ccc(C)cc2)c1 (stereo not given) do in these assays?
GASC-1 inh: 21; UCH37 inh: -5; APOBEC3A inh: -1; A3G deaminase: 75*; A3G conf: 88*; UDG ctr A3G: -5

How did COc1ccc(-c2nc(=S)[nH][nH]2)cc1OC do in these assays?
GASC-1 inh: 16; UCH37 inh: 3; APOBEC3A inh: -15; A3G deaminase: 61*; A3G conf: 93*; UDG ctr A3G: 2

What do the screens show for `COc1ccccc1-c1nn2c(C3COc4ccccc4O3)nnc2s1` (stereo not given)?
GASC-1 inh: -4; UCH37 inh: 1; APOBEC3A inh: -2; A3G deaminase: 51*; A3G conf: 3; UDG ctr A3G: 4

How did C=CCn1nnnc1SCC(=O)Nc1ccc(C(=O)OC)cc1 do in these assays?
GASC-1 inh: -37; UCH37 inh: 0; APOBEC3A inh: 3; A3G deaminase: -1
